# Measurements collected from several papers.
# Protocols differ between the studies behind these lines.
# CDK4 with cyclin D3: Cyclin-dependent kinase 4, with cyclin D3 (CDK4, Homo sapiens, UniProt P11802)
# CDK4 with cyclin D1: Cyclin-dependent kinase 4, with cyclin D1 (CDK4, Homo sapiens, UniProt P11802)
# CDK4: Cyclin-dependent kinase 4 (CDK4, Homo sapiens, UniProt P11802)
SMILES,target,assay,setting,remaining binding [%]
CN(C)c1ncc(F)c(-c2cnn3ncccc23)n1,CDK4 with cyclin D3,binding,1 µM,91
O=C(Nc1c[nH]nc1C(=O)NC1CCNCC1)c1cc(F)cc(F)c1,CDK4 with cyclin D1,"binding, competition with immobilised ligand",1 µM,66
N[C@@H]1CCN(c2nccc(-c3cnn4ncccc34)n2)C1,CDK4 with cyclin D1,binding,1 µM,100
CC(C)CC(=O)N1CCc2nc(-c3ccc(Br)cc3)nc(N(C)Cc3ccccc3)c2C1,CDK4 with cyclin D3,"cell-free assay, competition with immobilised ligand",0.1 µM,100
O=C(NCCCN1CCOCC1)c1ccc(Nc2nccc(-c3cc4ccccc4s3)n2)cc1,CDK4 with cyclin D1,"binding, competition with immobilised ligand",1 µM,83
CN(C)CC#Cc1ccc(OCCCc2sc(N3CCc4cccc(C(=O)Nc5nc6ccccc6s5)c4C3)nc2C(=O)O)c(F)c1,CDK4 with cyclin D3,"cell-free assay, competition with immobilised ligand",1 µM,100
O=C(c1ccc(Nc2ncc(Cl)c(-c3ccc(Cl)s3)n2)cc1)N1CCC(N2CCCC2)CC1,CDK4 with cyclin D3,"binding, competition with immobilised ligand",1 µM,0.9
c1cncc(-c2cccc(Nc3nccc(NC4CCCCC4)n3)c2)c1,CDK4,"binding, competition with immobilised ligand",10 µM,100
CC1CCCN1c1nccc(-c2cnn3ncccc23)n1 (centres unmarked),CDK4 with cyclin D3,binding,1 µM,100
O=C1CCc2cc(Nc3cc(OC4CCOCC4)c([N+](=O)[O-])cc3Cl)ccc2N1,CDK4,"cell-free assay, competition with immobilised ligand",1 µM,81
c1cnn2ncc(-c3ccnc(N4CCC45COC5)n3)c2c1,CDK4 with cyclin D1,binding,1 µM,81
C[C@@H](c1ccc(-n2cnc3c(N)ncnc32)cc1)N1CCc2nn(C)c(Cc3ccccc3)c2C1=O,CDK4 with cyclin D3,"binding, competition with immobilised ligand",0.1 µM,68
Nc1ncc2c(n1)-c1c([nH]c3ccc(C#CC4CC4)cc13)CCCC2,CDK4,"binding, competition with immobilised ligand",1 µM,84
COc1cnc(Nc2cccc(S(N)(=O)=O)c2)nc1N1CCN(c2ccccc2)CC1,CDK4 with cyclin D1,"binding, competition with immobilised ligand",1 µM,78
O=C(NCCCN1CCOCC1)c1ccc(Nc2ncc(Cl)c(-c3ccc(Cl)s3)n2)cc1,CDK4 with cyclin D1,"binding, competition with immobilised ligand",1 µM,0.5
O=C(O)c1cc(-c2ccc(C3CCNCC3)cc2)c2ccc(-c3ccc(C(F)(F)F)cc3)cc2c1,CDK4 with cyclin D3,"cell-free assay, competition with immobilised ligand",1 µM,100
COc1ncc2cc3ccccc3nc2c1C#N,CDK4,"cell-free assay, competition with immobilised ligand",5 µM,74
CCCOc1ccc([C@@H]2[C@@H](C(=O)O)[C@H](c3ccc4c(c3)OCO4)CN2CC(=O)Nc2c(CC)cccc2CC)cc1,CDK4,"cell-free assay, competition with immobilised ligand",1 µM,84
Cc1cnc(Nc2ccc(C(=O)N3CCC(N4CCCC4)CC3)cc2)nc1-c1cc2ccccc2s1,CDK4 with cyclin D3,"binding, competition with immobilised ligand",1 µM,2.7
CNC(=O)[C@@H]1CC[C@@H](n2c(-c3ccc4cnccc4c3)nc3ccc(C(=O)NCc4cccc(C(N)=O)c4)cc32)C1,CDK4 with cyclin D1,"binding, competition with immobilised ligand",1 µM,100
COc1cc(-c2cn(C3CCc4ccccc4N(CC(F)(F)F)C3=O)nn2)ccc1-n1ccc(C)n1 (centres unmarked),CDK4,"cell-free assay, competition with immobilised ligand",1 µM,53
O=C(c1ccc(Nc2ncc(Cl)c(-c3cc4ccccc4s3)n2)cc1)N1CCC(N2CCCC2)CC1,CDK4 with cyclin D1,"binding, competition with immobilised ligand",1 µM,3.6
C=CC(=O)N1CCC(C(=O)NCC(=O)N2CCN(c3nc(-c4cnc(N)nc4C(F)F)nc(N4CCOCC4)n3)CC2)CC1,CDK4,"binding, competition with immobilised ligand",1 µM,92
FC(F)(F)Oc1cccc(-c2cnc3ccc(-c4ccncc4)nn23)c1,CDK4,"cell-free assay, competition with immobilised ligand",5 µM,81
O=C(c1ccc(Nc2nccc(-c3cc4ccccc4s3)n2)cc1)N1CCC(N2CCCC2)CC1,CDK4,"binding, competition with immobilised ligand",1 µM,88
C[C@H]1CCN(c2nccc(-c3cnn4ncccc34)n2)C1,CDK4,binding,1 µM,95
Cc1nccc(COC(=O)N2C[C@@H]3[C@@H](CNC(=O)c4ccc5[nH]nnc5c4)[C@@H]3C2)n1,CDK4 with cyclin D3,"cell-free assay, competition with immobilised ligand",1 µM,78
COc1cnc(Nc2cccc(S(N)(=O)=O)c2)nc1N1CCN(c2ccccc2)C(=O)C1,CDK4 with cyclin D3,"binding, competition with immobilised ligand",1 µM,87
CN(c1nccc(-c2cnn3ncccc23)n1)C1CC1,CDK4 with cyclin D3,binding,1 µM,100
C[C@H](c1ccc(F)cc1)N(Cc1cccc(C(=O)O)c1)C(=O)c1cnc2ccccc2c1,CDK4 with cyclin D1,"cell-free assay, competition with immobilised ligand",1 µM,100
CN(C)c1nccc(-c2cnn3ncccc23)n1,CDK4 with cyclin D3,binding,1 µM,100
O=C(NCC1CCOCC1)c1n[nH]cc1NC(=O)c1c(F)cccc1F,CDK4 with cyclin D1,"binding, competition with immobilised ligand",1 µM,47
